Measured values: ChEMBL document CHEMBL3259621, “Novel merosesquiterpene exerts a potent antitumor activity against breast cancer cells in vitro and in vivo” (Eur J Med Chem, 2014)
The source made the active and inactive calls. No cut-off for these calls is given here.

What was measured:
[1] = tested on: MCF7; assay: Induction of apoptosis in human MCF7 cells assessed as increase in E-cadherin expression at 1 to 2 uM after 48 hrs by FACS analysis; format: functional, cell-based
In short: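 MCF-7 seeded at 5 × 10⁴/cm² and treated at 24 h with 1 or 2 µM compound for 48 h. Labelled with fluorochrome-conjugated anti-E-cadherin or anti-β-catenin antibody for 30 min at 4 °C in the dark, washed in PBS. Mean fluorescence intensity measured by FACScan flow cytometry.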

[2] = Therapeutic index, ratio of IC50 for human CCD-18Co cells to IC50 for human T84 cells; format: cell-based, T84; CCD-18Co; conditions: CCD-18Co cells versus T84 cells, read-out: Ratio IC50
[3] = tested on: MCF7; assay: Induction of apoptosis in human MCF7 cells assessed as increase in phosphorylated p53 level at 2 uM after 4 to 24 hrs by Western blotting analysis relative to control; format: functional, cell-based
In short: (§1)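 MCF-7 seeded at 5 × 10⁴/cm² and exposed at 24 h to 2 µM compound for 0, 4, 8, 16 and 24 h. Lysates separated on 12% SDS gels, transferred to nitrocellulose, blocked in 5% milk. Primary antibodies applied overnight at 4 °C, then secondary 1 h at room temperature. Detection by ECL chemiluminescence with β-actin as loading reference.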

[4] = tested on: MCF7; assay: Cell cycle arrest in human MCF7 cells assessed as accumulation at […] phase at 1 uM after 48 hrs by propidium iodide/RNAse staining-based FACS analysis (reference value: 8.02 %); format: functional
[5] = tested on: MCF7; assay: Induction of apoptosis in human MCF7 cells assessed as late apoptotic cells at 1 uM after 48 hrs by annexin V staining-based flow cytometry (reference value: 3.24 %); format: functional
[6] = tested on: MCF7; assay: Cytotoxicity against human MCF7 cells assessed as reduction in cell viability at 1 uM after 3 days by SRB assay relative to control; format: functional
In short: (§2)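 MCF-7 seeded at high density (5 × 10⁴/cm²) and treated at 24 h with compound for 3 days, with or without 20 mM NAC. Viable cells quantified by sulforhodamine B staining, OD 492 nm. Viability reduction expressed versus untreated controls.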

[7] = tested on: MCF7; assay: Induction of apoptosis in human MCF7 cells assessed as apoptotic cells at 2 uM after 48 hrs by annexin V staining-based flow cytometry (reference value: 3.44 %); format: functional
[8] = tested on: HT-29; assay: Cytotoxicity against human HT-29 cells after 3 days by SRB assay; format: functional, cell-based; conditions: HT-29, 72 h
In short: (§3)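 Cells seeded at 5 × 10³ cells/cm² in quadruplicate and, after 24 h, treated with increasing concentrations for 3 days. Compounds diluted from DMSO stock, final DMSO <0.1% v/v. Cells were fixed with cold 10% TCA, stained with 0.4% sulforhodamine B in 1% acetic acid, and dye solubilised in 10 mM Tris-base pH 10.5. OD read at 492 nm. IC50 obtained by linear interpolation on a semi-log dose-response curve.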

[9] = tested on: MCF7; assay: Induction of apoptosis in human MCF7 cells assessed as reduction in phosphorylated pRb expression at 2 uM after 16 hrs by Western blotting analysis relative to control; format: functional; design: scale not given: the % may be the effect or the level left
In short: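 MCF-7 seeded at 5 × 10⁴ cells/cm², exposed after 24 h to 2 µM for 0, 4, 8, 16 and 24 h. Lysed in SDS sample buffer, run on 12% acrylamide gels, transferred to nitrocellulose and blocked with 5% milk. Primary antibodies overnight at 4 °C (total or phospho-pRb, β-actin), secondary 1 h at room temperature, ECL chemiluminescence detection.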

[10] = tested on: MCF7; assay: Cell cycle arrest in human MCF7 cells assessed as accumulation at G2-M phase at 3 uM after 24 hrs by propidium iodide/RNAse staining-based FACS analysis (reference value: 8.20 %); format: functional
[11] = tested on: MCF7; assay: Cell cycle arrest in human MCF7 cells assessed as accumulation at G0-G1 phase at 2 uM after 24 hrs by propidium iodide/RNAse staining-based FACS analysis (reference value: 42.34 %); format: functional
[12] = Therapeutic index, ratio of IC50 for human CCD-18Co cells to IC50 for human RKO cells; format: cell-based; conditions: CCD-18Co cells versus RKO cells, read-out: Ratio IC50
[13] = Cytotoxicity against mouse E0771 cells after 3 days by SRB assay; format: functional, cell-based; conditions: E0771, 72 h; in short: as §3
[14] = tested on: MCF7; assay: Cell cycle arrest in human MCF7 cells assessed as accumulation at G2-M phase at 2 uM after 24 hrs by propidium iodide/RNAse staining-based FACS analysis (reference value: 8.20 %); format: functional
[15] = tested on: Mus musculus; assay: Toxicity in C57BL/6 mouse allografted with mouse E0771 cells assessed as survival at 5 to 15 mg/kg, po; format: organism-based; design: dose 5-15 mg/kg, route oral; conditions: in vivo
In short: (§4)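 C57BL/6 mice (10 per group) injected subcutaneously in the right side with 1 × 10⁶ E0771 cells. At day 9, with tumours at 75 mm³, mice were randomised to oral vehicle (1% methylcellulose) or 5, 10 or 15 mg/kg on six occasions. Animals were monitored to day 42 for survival and for signs of toxicity such as hair loss or diarrhoea.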

[16] = tested on: T84; assay: Cytotoxicity against human T84 cells after 3 days by SRB assay; format: functional, cell-based; conditions: T84, 72 h
In short: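 Cells seeded in quadruplicate at 5 × 10³ cells/cm². Compound added at 24 h over increasing concentrations for 3 days. Cells fixed with cold 10% TCA, stained with 0.4% sulforhodamine B in 1% acetic acid, dye solubilized in 10 mM Tris pH 10.5, OD read at 492 nm. IC50 taken by linear interpolation of the semi-log dose-response curve. DMSO below 0.1% final.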

[17] = tested on: MCF7; assay: Cell cycle arrest in human MCF7 cells assessed as accumulation at G0-G1 phase after 24 hrs by propidium iodide/RNAse staining-based FACS analysis; format: functional
[18] = Antitumor activity against mouse E0771 cells allografted in C57BL/6 mouse assessed as mean tumor volume at 5 to 15 mg/kg, po measured on day 42 relative to vehicle-treated control; format: functional; conditions: dose mg/kg 5-15
In short: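 C57BL/6 mice (40) injected subcutaneously in the right side with 1 × 10⁶ E0771 cells. At day 9, with tumors at 75 mm³, randomized into four groups of 10 and dosed orally six times with vehicle (1% methylcellulose) or compound at 5, 10 or 15 mg/kg. Tumor volume followed to day 42.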

[19] = tested on: Mus musculus; assay: Toxicity in C57BL/6 mouse allografted with mouse E0771 cells assessed as diarrhea at 5 to 15 mg/kg, po; format: organism-based; design: dose 5-15 mg/kg, route oral; conditions: in vivo; in short: as §4
[20] = tested on: MCF7; assay: Cytotoxicity against human MCF7 cells at 1 to 3 uM after 3 days by SRB assay in presence of NAC; format: functional, cell-based; in short: as §2
[21] = tested on: SW480; assay: Cytotoxicity against human SW480 cells after 3 days by SRB assay; format: functional, cell-based; conditions: SW480, 72 h; in short: as §3
[22] = tested on: MCF7; assay: Cytotoxicity against human MCF7 cells assessed as reduction in cell viability at 3 uM after 3 days by SRB assay relative to control; format: functional; in short: as §2
[23] = tested on: MCF7; assay: Cell cycle arrest in human MCF7 cells assessed as accumulation at G0-G1 phase at 1 uM after 24 hrs by propidium iodide/RNAse staining-based FACS analysis (reference value: 42.34 %); format: functional
[24] = tested on: MCF7; assay: Induction of apoptosis in human MCF7 cells assessed as reduction in c-myc expression at 2 uM after 16 hrs by Western blotting analysis relative to control; format: functional; design: scale not given: the % may be the effect or the level left; in short: as §1
[25] = Therapeutic index, ratio of IC50 for human CCD-18Co cells to IC50 for human HT-29 cells; format: cell-based; conditions: CCD-18Co cells versus HT-29 cells, read-out: Ratio IC50

C=C1CC[C@@H]2[C@](C)(CCC[C@]2(C)C(=O)OC)[C@H]1Cc1c(C)ccc2c1C(=O)C=CC2=O
Activity [1]: Active
selectivity ratio [2]: 0.59
Activity [3]: Active
Activity [4]: 15.56%
Activity [5]: 9.63%
viability [6]: 90.21%
Activity [7]: 29.13%
IC50 [8]: 1970 nM
Activity [9]: 90%
Activity [10]: 5.08%
Activity [11]: 66.6%
selectivity ratio [12]: 0.56
IC50 [13]: 390 nM
Activity [14]: 19.25%
Activity [15]: Non-toxic
IC50 [16]: 560 nM
Activity [17]: Dose-dependent effect
fold change (FC) [18]: 2.4
Activity [19]: Non-toxic
Activity [20]: inactive
IC50 [21]: 920 nM
viability [22]: 23.26%
Activity [23]: 51.4%
Activity [24]: 50%
selectivity ratio [25]: 0.17
